One may read the EC50 as the concentration at which the effect is half-maximal. Usually IC50 stands for the concentration at which inhibition is half-maximal. The CC50 is the concentration giving 50% cytotoxicity. A lower CC50 goes with harm at low concentration. The term solubility denotes the concentration that dissolves in the medium under given conditions. The fraction unbound is free concentration divided by total concentration. A higher fraction unbound goes with much free substance.

Data on five compounds can be found in paper PMC4336584 (Chemistry & biology, 2015).

The test system of data set [1] is HIV-1 (NL4.3 virus). The conditions noted are these: 21 days bi-daily dosing at 100 mg/kg; ref Stoddart et al. [29]; cited from earlier work.
Data set [2] concerns Huh7 cells transfected with HBV DNA. The data set is described as follows: HBV antiviral assay in cells transfected with HBV DNA. Format: cell-based. Particulars: test/control value, day 3, 2 µM. Put shortly:
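Huh7 cells were transfected with HBV DNA (8 μg) in the presence of 2 μM test compound or DMSO. On day 3, de novo HBsAg in cell extracts or supernatants was quantified by ELISA in triplicate. A test/control value was calculated from these readings.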

Data set [3] has as its system HCV Gt1b replicon in Huh 5-2 cells. As to the kind of experiment: HCV antiviral assay Huh 5-2. It counts as cell-based. The conditions noted are these: Hepatitis C virus, Huh-5-2, 96 h, read-out: HCV Huh5.2 Gt1b replicon EC50. The procedure, abridged: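 Huh 5-2 cells seeded at 6.5 × 10³/well in DMEM with 250 μg/ml G418 and held 24 hr at 37°C, 5% CO2. Medium then replaced by 3-fold serial dilutions of test compound in complete DMEM without G418. After 4 days at 37°C, luciferase activity read and expressed as percent of untreated controls.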
On the technique in general: A replicon is a self-replicating genome or part of one, used to study replication in cells.

For another data set, the system named is HCV Huh7 Gt1b replicon. As to the kind of experiment: HCV replicon antiviral assay, genotype 1b. Format: cell-based. Particulars: Hepatitis C virus, Huh-7, 72 h, read-out: HCV Huh7 Gt1b replicon EC50. Put shortly:
(§1)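 Subgenomic replicon cells were maintained at 37°C, 5% CO2 in DMEM with 10% FBS and 250 μg/ml G418. They were seeded at 5 × 10³ cells/well without G418. Next day, serial dilutions of compound in DMEM plus 5% FBS were added for 72 hr at 37°C. HCV RNA was measured by one-step TaqMan real-time RT-PCR, with ribosomal RNA as the cell-number/cytotoxicity control. EC50 was derived from both measurements.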

Data set [4] concerns HepG2 cells stably replicating HBV. The data set is described as follows: HBV antiviral assay in cells stably replicating HBV. Format: cell-based. Particulars: Hepatitis B virus, 72 h. Put shortly:
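HepG2 cells stably replicating HBV were treated with test compound at 0.1, 1 or 10 μM, with DMSO as control, for 3 days. Supernatant was then removed and cells were retreated. After a further 72 hr, HBsAg and HBeAg were measured by ELISA and HBV DNA was quantified, all in cell extracts and in triplicate.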

The next data set has as its system HIV-1 in CD4+ HeLa cells. The data set is described as follows: CD4+ HeLa HIV-1 inhibitory FACS assay. Format: cell-based. Particulars: Human immunodeficiency virus 1, HeLa, 48 h, read-out: HIV-1 HeLa cells IC50. A general note: A flow cytometer gives signals particle by particle.
A further data set relates to HIV-1 viral load. Particulars: 14 days dosing, HIV/HCV co-infected patients; cited from earlier work.
The next data set is described as follows: Cytostatic assay. Particulars: human, Huh 5-2 cells. Format: cell-based.
Data set [5] concerns HIV-1 (NL4.3 virus). The data set is described as follows: SCID-hu Thy/Liv mouse model of HIV-1 infection. Format: in vivo, SCID-hu Thy/Liv mice. Particulars: oral bi-daily 14 days, 50 or 100 mg/kg/day. The procedure, abridged: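 Human fetal thymus and liver were coimplanted under the kidney capsule of male C.B-17 SCID mice aged 6–8 weeks. Implants were inoculated with NL4-3 by direct injection 18 weeks later; controls received medium. Groups of six received 50 or 100 mg/kg/day by twice-daily oral gavage from day −1 until implant collection 2 weeks post-inoculation. Implant cells were assayed for p24 (ELISA), viral RNA (bDNA) and CD3/CD4/CD8 thymocytes (flow cytometry). Results are means with SD.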

Data set [6] can be described thus: Solubility analysis in PBS pH 7.4. Format: physicochemical. Particulars: pH 7.4, aqueous buffer, kinetic from dmso stock.
Data set [7] deals with HCV Huh7 Gt1a replicon (H77). The data set is described as follows: HCV replicon antiviral assay, genotype 1a. Format: cell-based. Particulars: Hepatitis C virus, Huh-7, 72 h, read-out: HCV Huh7 Gt1a replicon EC50. The procedure, abridged: as §1
Data set [8] is described as follows: Plasma protein binding analysis. Format: in vitro ADME. Particulars: human.
The target in data set [9] is HCV NS5A-cyclophilin A complex (Homo sapiens, UniProt P62937). The data set is described as follows: biochemical.
HCV NS5A-cyclophilin A complex, sequence (P62937 whole entry, one chain of several): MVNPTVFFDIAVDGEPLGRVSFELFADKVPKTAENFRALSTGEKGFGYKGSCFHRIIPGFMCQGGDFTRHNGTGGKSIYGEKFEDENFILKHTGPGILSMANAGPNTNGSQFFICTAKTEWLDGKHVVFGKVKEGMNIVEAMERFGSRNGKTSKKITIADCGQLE
Data set [10] deals with HCV Huh7 Gt2a replicon (JFH-1). The data set is described as follows: HCV replicon antiviral assay, genotype 2a. It counts as cell-based. Particulars: Hepatitis C virus, Huh-7, 72 h, read-out: HCV Huh7 Gt2a replicon EC50. The procedure, abridged: as §1

Values after ≈ are worked out from the molar mass of the structure shown. Where two headings read alike, the source gives them in different places.

Turning to `Nc1nc(=O)n([C@@H]2CS[C@H](CO)O2)cc1F` [emtricitabine], in the data set on HIV-1 (NL4.3 virus) [1], the “viral RNA reductions” value is 1–4 log10.
Regarding `C/C=C/C[C@@H](C)[C@@H](O)[C@H]1C(=O)N[C@@H](CC)C(=O)N(C)[C@H](C)C(=O)N(CC)[C@@H](C(C)C)C(=O)N[C@@H](C(C)C)C(=O)N(C)[C@@H](CC(C)C)C(=O)N[C@@H](C)C(=O)N[C@H](C)C(=O)N(C)[C@@H](CC(C)C)C(=O)N(C)[C@@H](CC(C)C)C(=O)N(C)[C@@H](C(C)C)C(=O)N1C` [Alisporivir], the “HBV HepG2 transfected HBsAg T/C d3 at 2uM” value in data set [2] was 18%. The concentration giving a half-maximal response (EC50) in data set [3] worked out at 96 ± 23 nM; in the data set on HCV Huh7 Gt1b replicon it was 76 ± 5 nM; in [7], 98 ± 11 nM; in [10] it was 102 ± 8 nM. The IC50 in data set [4] (read-out: HBV Huh7 stable HBV DNA IC50) was greater than 10000 nM; in [4] (read-out: HBV Huh7 stable HBeAg IC50) it was greater than 10000 nM; in data set [4] (read-out: HBV Huh7 stable HBsAg IC50), greater than 10000 nM; in the data set with HIV-1 in CD4+ HeLa cells, 1500 ± 240 nM; in data set [9], 240 ± 20 nM. Also, the “mean drop in viral load” value in the data set on HIV-1 viral load was ~ 1 log. Besides, the midpoint of cytotoxicity in the data set “Cytostatic assay”, the CC50 at 3 days, lay at 11200 nM. For the same compound, the “overt signs of toxicity” value in the data set with HIV-1 (NL4.3 virus) [5] is “No overt signs of toxicity”. Further, in data set [6], the solubility at 4 h stood at 15 µM (≈ 18.2 µg/mL). This compound also returned an unbound share (fraction unbound) at 5 h, 1 µM in data set [8] of less than 0.04.
For the compound `COC(=O)N[C@H](C(=O)N[C@@H](Cc1ccccc1)[C@@H](O)CN(Cc1ccc(-c2ccccn2)cc1)NC(=O)[C@@H](NC(=O)OC)C(C)(C)C)C(C)(C)C` [atazanavir], the “viral RNA reductions” value in the data set with HIV-1 (NL4.3 virus) [1] is reported as 1–4 log10.
For `Cc1ccnc2c1NC(=O)c1cccnc1N2C1CC1` [nevirapine], the “viral RNA reductions” value in the data set with HIV-1 (NL4.3 virus) [1] is 1–4 log10.
Regarding `O=C1Nc2ccc(Cl)cc2[C@@](C#CC2CC2)(C(F)(F)F)O1` [efavirenz], the “viral RNA reductions” value with HIV-1 (NL4.3 virus) [1] is given as 1–4 log10.
